CSN inh – inhibitors of CSN-mediated cullin deneddylation, primary screen, biochemical, fluorescence polarization, uHTS. COP9 signalosome complex subunit 5 (Homo sapiens), Q92905. Purified CSN, SCF-Nedd8-OG deneddylation. inhibition, % at 12.5 µM. 0.38% of 360,000 active. AID 651999, 2013;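 active means pattern-corrected inhibition above about 35%, with an unprinted fluorescence ratio check between 0.5 and 1.5, limit read from the data, passing the limit was not always enough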
Target sequence (Q92905 whole entry, looked up, one chain of several): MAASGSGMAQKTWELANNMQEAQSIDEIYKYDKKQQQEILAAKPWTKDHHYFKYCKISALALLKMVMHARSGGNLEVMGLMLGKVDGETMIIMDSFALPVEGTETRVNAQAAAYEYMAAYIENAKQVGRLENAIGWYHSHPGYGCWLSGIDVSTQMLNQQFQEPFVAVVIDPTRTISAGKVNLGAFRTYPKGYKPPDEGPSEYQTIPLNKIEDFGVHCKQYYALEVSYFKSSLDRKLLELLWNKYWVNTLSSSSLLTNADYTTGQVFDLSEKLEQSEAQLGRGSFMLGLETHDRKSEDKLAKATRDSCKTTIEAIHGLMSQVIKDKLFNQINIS
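Test system: Human Csn5 produced in HEK293T cells | Compound: 12.5 µM single point | Times: 90 min, room temperature | Signal: Fluorescence polarization readout | Read-out basis: % inhibition of substrate cleavage by Csn5 | Controls: no-enzyme wells high, enzyme-with-substrate wells low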
TPT1 inh – Candida albicans TPT1 enzyme inhibitors, primary screen, biochemical, fluorescence polarization | tRNA 2'-phosphotransferase TPT1 (Candida albicans SC5314) | recombinant caTPT1, FP RNA substrate dephosphorylation | inhibition, % at 5 µM | 0.81% of 300,000 active | AID 1962, 2009;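 active means inhibition above the mean of all tested compounds plus 3 SD, set per screening campaign, cut at about 24% in these data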
HNF4A DNA FP – change in binding of human HNF4A to DNA, primary screen, biochemical, fluorescence polarization, FITC-DNA; 1 h; 0.3% of 360,000 active; activity change, % at 10 µM; AID 1224865, 2016; in the data active means activity change above about 30%, passing the limit was not always enough
Rpn11 block – Rpn11 (PSMD14) deubiquitinase inhibitors, primary screen, biochemical, fluorescence polarization, uHTS; 26S proteasome non-ATPase regulatory subunit 14 (Homo sapiens), O00487; human 26S proteasome, Ub4-pepOG fluorescence polarization; 20S core pre-blocked with epoxomicin; inhibition, % at 20 µM; 0.59% of 360,000 active; AID 588493, 2011;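 active means inhibition at 20 µM, scaled to each plate's controls, above about 33%, limit read from the data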
Myeloid diff MLP – induction of myeloid progenitor differentiation, primary screen, cell-based, flow cytometry, MLPCN library | ER-HoxA9 myeloid progenitors, lysozyme-GFP differentiation | calls only at 10 µM | 1% of 360,000 active;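 active means normalized GFP-positive differentiation at or above the plate's own cutoff, the solvent-only control mean plus 3 SD; inconclusive means no clear call, values can overlap the other calls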;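 further: cells exposed to compound for four days before flow analysis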
TPT1 inh confirm – Candida albicans TPT1 inhibitors, confirmation, biochemical, fluorescence polarization, triplicate; shares compounds with TPT1 inh; recombinant caTPT1, RNase T1 coupled; inhibition, % at 5 µM; 74% of 2,400 active; AID 2149, 2009;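 active means inhibition above the primary screen limit, the mean inhibition of all tested compounds plus 3 SD, cut at about 25% in these data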
RNase T1 counter – RNase T1 inhibitors, counter-screen for TPT1 inhibitor project, biochemical, fluorescence polarization; shares compounds with TPT1 inh; RNase T1 cleavage, 1536-well; inhibition, % at 5 µM; 83% of 2,400 active;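 active means inhibition above the solvent-only control well mean plus 3 SD, limit set per screening run, cut at about 23% in these data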;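 further: inhibitors block cleavage so intact labeled substrate keeps polarization high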
Target sequence (P00651 whole entry, looked up): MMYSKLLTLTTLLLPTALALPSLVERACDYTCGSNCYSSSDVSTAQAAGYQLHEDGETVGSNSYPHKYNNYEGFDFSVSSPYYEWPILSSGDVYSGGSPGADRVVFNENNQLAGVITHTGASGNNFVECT
Of the large screens only hits and unclear results are named; the others gave an inactive call (follow-up assays come after a bar, where shown). Hits are enriched below; roughly 2.3% of the tested compounds scored in any of these assays.

CNc1ccc(Br)cc(C(=O)/C=C/c2cccc(OC)c2OC)c1=O	TPT1 inh 41 | TPT1 inh confirm 65 | RNase T1 counter 76
CCNc1ccc(Br)cc(C(=O)/C=C/c2ccccc2Cl)c1=O	TPT1 inh 53 | TPT1 inh confirm 88 | RNase T1 counter 94
Cc1cc(Br)ccc1OCCN1CC(C)OC(C)C1 (stereo unspecified)	TPT1 inh 48 | TPT1 inh confirm inactive | RNase T1 counter inactive
CC(=Nc1ccccc1)c1sc2ccccc2c1O	TPT1 inh 31 | TPT1 inh confirm 51 | RNase T1 counter 67
Cc1ccc(N=Cc2sc(O)c3ccccc23)c(C)c1	TPT1 inh 117 (not shown: Rpn11 block) | TPT1 inh confirm 80 | RNase T1 counter 94
O=C(O)CC/C(=N\Nc1ccc([N+](=O)[O-])cc1S(=O)(=O)N1CCOCC1)c1cccs1	TPT1 inh 29 | TPT1 inh confirm 41 | RNase T1 counter 52
FC(F)C(F)(F)Oc1cccc(Nc2nccn3c(-c4ccc5ccccc5c4)cnc23)c1	none (no result: TPT1 inh)
CC(=Nc1ccc(Br)cc1)c1sc2ccccc2c1O	TPT1 inh 78 | TPT1 inh confirm 88 | RNase T1 counter 95
CCOC(=O)/C(C#N)=C/c1ccc(OCC(=O)Nc2ccc(C)c(C)c2)c(OC)c1	none
Clc1ccc(-c2csc3ncnc(Cl)c23)cc1	none
COCCNC(=O)c1c(N)n(-c2ccccc2)c2nc3ccccc3nc12	none
CCc1nnc(NS(=O)(=O)c2ccc(N/C=C(\C=O)c3nc4cc(Cl)ccc4o3)cc2)s1	TPT1 inh 80 | TPT1 inh confirm inactive | RNase T1 counter inactive
Nc1c(/C=C2/C=CC(=O)C(O)=C2)c(=O)nc2sc(CC(=O)N3CCCCC3)nn12	Myeloid diff MLP inconclusive (not shown: Rpn11 block)
CC(C)NC(=O)c1cc(C2CCCCN2S(=O)(=O)c2cccc3cccnc23)on1 (stereo unspecified)	none (no result: TPT1 inh)
O=C1Nc2ccccc2N(O)N1c1cc(-c2ccc(Cl)cc2)[nH]n1	none
Cc1ccc2c(nc3s/c(=C/c4cccs4)c(=O)n32)c1C	none (no result: TPT1 inh)
COc1ccc2c(c1)nc(-c1cccc(Br)c1)c(=O)n2C(c1ccccn1)c1nc2ccccc2[nH]1 (stereo unspecified)	none (no result: TPT1 inh)
O=C(Nc1ccc(S(=O)(=O)Nc2nccs2)cc1)c1cnc(Cl)c(Cl)c1	TPT1 inh 33 | TPT1 inh confirm 31 | RNase T1 counter 48
CC(=O)c1sc(N/N=C\c2c(O)ccc3ccccc23)nc1C	TPT1 inh 117, HNF4A DNA FP 83 (not shown: Rpn11 block) | TPT1 inh confirm 124 | RNase T1 counter 120
CCNC(=O)C1CCCN(C(=O)c2ccc(C#N)cc2)CC1 (stereo unspecified)	none (no result: TPT1 inh)
O=C(OCCN1C(=O)c2cccc3c(N4CCOCC4)ccc(c23)C1=O)c1cccc(Cl)c1	TPT1 inh 49 (no result: CSN inh, HNF4A DNA FP, Rpn11 block, Myeloid diff MLP) | TPT1 inh confirm 62 | RNase T1 counter 70
CCOC(=O)c1ccc(S(=O)(=O)N2CCC(C(=O)OCC)CC2)cc1	none
CCC/C(=N/Nc1ccc(Cl)cc1)c1cnnc(-c2ccccc2)n1	none (no result: CSN inh, HNF4A DNA FP, Rpn11 block, Myeloid diff MLP)
CCCCCN(C(=O)NC(=O)NCCCC)S(C)(=O)=O	none
CCCCN1C(=O)c2ccc(C(=O)Nc3cccc(C)c3C)cc2C1=O	none
CCN(CC)c1ccc(/C=C2\C(=O)c3ccc(C(=O)O)cc3C2=O)cc1	TPT1 inh 143, HNF4A DNA FP 84 (not shown: Rpn11 block) | TPT1 inh confirm 122 | RNase T1 counter 116
CCC1=[N+](CC(=O)c2ccc(C)cc2)CCn2c(C)ccc21	none
C=CCNc1nc(N)c([N+](=O)[O-])c(Nc2cccc(Cl)c2)n1	TPT1 inh 36 | TPT1 inh confirm inactive | RNase T1 counter inactive
O=C(N/C=C/c1ccco1)OCc1ccccc1	TPT1 inh 31, Rpn11 block 36 | TPT1 inh confirm inactive | RNase T1 counter 31
CN(Cc1c(C(=O)N2CCc3ccccc3C2)nc2ccc(Cl)cn12)C(C1CC1)C1CC1	none
COc1ccc(C(=O)/C=C/c2cn(CC(O)CN3CCN(C)CC3)c3ccccc23)cc1OC (stereo unspecified)	CSN inh 55, TPT1 inh 50, HNF4A DNA FP 48 (not shown: Rpn11 block) | TPT1 inh confirm 61 | RNase T1 counter 72
O=C1NC[C@H](Cc2ccccc2)N(C[C@@H]2CCCN2C[C@H](Cc2ccc(O)cc2)N2C[C@H](Cc3ccccc3)N(CC3CCCCCC3)C(=O)C2=O)C1=O	none (no result: TPT1 inh, Rpn11 block)
O=C(OCCN1C(=O)c2cccc3c(N4CCOCC4)ccc(c23)C1=O)c1ccc(Cl)cc1Cl	TPT1 inh 59, Myeloid diff MLP inconclusive | TPT1 inh confirm 64 | RNase T1 counter 70
CC1(C(=O)Nc2cccc3ccccc23)CCN1C(=O)Cc1ccc(Cl)cc1Cl (stereo unspecified)	none (no result: TPT1 inh)
CC1CCCCC1NC(=O)COC(=O)c1c2c(nc3ccccc13)/C(=C/c1ccco1)CC2 (stereo unspecified)	TPT1 inh 33 | TPT1 inh confirm 29 | RNase T1 counter 41
COc1ccc(/C=N/Nc2ccc(C(F)(F)F)cc2[N+](=O)[O-])cc1	TPT1 inh 62 | TPT1 inh confirm inactive | RNase T1 counter inactive
O=C(COC(=O)C1CCN(S(=O)(=O)c2cccs2)CC1)Nc1ccc(F)cc1F	none
CSc1nc(-c2ccccc2)nc(SC)c1C(C)=O	TPT1 inh 26 | TPT1 inh confirm inactive | RNase T1 counter inactive
Nc1ncnc2c(C3OC(CO)C(O)C3O)c[nH]c12 (stereo unspecified)	Myeloid diff MLP inconclusive (no result: TPT1 inh)
CCNc1ccccc(C(=O)/C=C/c2ccc3c(c2)OCO3)c1=O	TPT1 inh 26 | TPT1 inh confirm inactive | RNase T1 counter inactive
CCn1nc(C(=O)Nc2ccc(S(=O)(=O)Nc3nccs3)cc2)c2ccccc2c1=O	TPT1 inh 31 | TPT1 inh confirm 54 | RNase T1 counter 71
Fc1ccc(CNC(=S)NC2CCCC2)cc1	none
N#Cc1ccc(-c2ccccc2)nc1SCC(=O)c1cccc(Cl)c1	TPT1 inh 45, Myeloid diff MLP active | TPT1 inh confirm 27 | RNase T1 counter 36
O=C1NC(=O)/C(=C\c2ccc(O)cc2O)S1	none
Cc1ccc(F)c(S(=O)(=O)NC(=O)C2(C)CCN2C(=O)Cc2cccs2)c1 (stereo unspecified)	none (no result: TPT1 inh)
O=C(N/N=C/c1ccc([N+](=O)[O-])o1)c1cc(-c2ccc(-c3ccccc3)cc2)nc2ccccc12	Myeloid diff MLP inconclusive
O=C(OCCN1C(=O)c2cccc3c(N4CCOCC4)ccc(c23)C1=O)c1ccccc1Cl	TPT1 inh 53 | TPT1 inh confirm 63 | RNase T1 counter 70
O=C(/C=C/c1cn(CC(O)CN2CCCCC2)c2ccccc12)c1cccs1 (stereo unspecified)	TPT1 inh 64, Myeloid diff MLP active (not shown: Rpn11 block) | TPT1 inh confirm 65 | RNase T1 counter 72
